In brackets after ≈: the same amount, converted by molar mass. Activity calls are given as the source filed them. The calls are words filed in the database; no cut-off is given here.
How the values were obtained:
Homo sapiens = species on record: Homo sapiens; assay: Inhibition of human methionine aminopeptidase 1B at 100 uM using Met-AMC as substrate relative to control
Summary of the method: (§1)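 Purified MetAP at 4 µM in 50 mM HEPES with 150 mM KCl and CoCl2 at 3 molar equivalents of enzyme. pH 7.5 for SpMetAP1a and EfMetAP1a, pH 8.0 for HsMetAP1b. Substrate L-Met-AMC at 50, 100 and 150 µM. Compounds (10 mM DMSO stocks) tested over 1 to 120 µM for % inhibition; Ki by Dixon method.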

Enterococcus faecalis [1] = assay: Inhibition of Enterococcus faecalis methionine aminopeptidase 1A at 100 uM using Met-AMC as substrate relative to control; summary of the method: as §1
[2] = tested on: Mycobacterium tuberculosis; assay: Inhibition of Mycobacterium tuberculosis methionine aminopeptidase 1C at 100 uM using Met-AMC as substrate relative to control
Summary of the method: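 Purified MtMetAP1c (4 µM) in 50 mM Hepes pH 7.5 with 150 mM KCl and CoCl2 at three molar equivalents of enzyme. Substrate was L-Met-AMC at 50, 100 or 150 µM. Compounds came from 10 mM DMSO stocks. Percent inhibition was taken against the uninhibited control.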

Streptococcus pneumoniae [3] = assay: Inhibition of Streptococcus pneumoniae methionine aminopeptidase 1A at 100 uM using Met-AMC as substrate relative to control; summary of the method: as §1
[4] = Inhibition of human methionine aminopeptidase 1B using Met-AMC as substrate by Dixon method; summary of the method: as §1
[5] = Inhibition of Enterococcus faecalis methionine aminopeptidase 1A using Met-AMC as substrate by Dixon method; summary of the method: as §1
[6] = Inhibition of Mycobacterium tuberculosis methionine aminopeptidase 1C using Met-AMC as substrate by Dixon method
[7] = Inhibition of Streptococcus pneumoniae methionine aminopeptidase 1A using Met-AMC as substrate by Dixon method; summary of the method: as §1
Pseudomonas aeruginosa = assay: Antibacterial activity against Pseudomonas aeruginosa MTCC 2453 after 24 hrs by broth dilution assay; format: functional; details: MTCC 2453, 24 h
Summary of the method: (§2)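 Broth dilution per NCCLS in nutrient broth, serial dilutions 1000 to 7.8 µg/mL, DMSO below 4% final. Inoculum approx. 2.5×10⁶ cells/mL, 37 °C with shaking at 150 rpm for 24 h. MIC taken as the lowest concentration with no visible growth. Ciprofloxacin served as positive control.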

Salmonella typhimurium = assay: Antibacterial activity against Salmonella typhimurium MTCC 3224 after 24 hrs by broth dilution assay; format: functional, Salmonella enterica subsp. enterica serovar Typhimurium; details: Salmonella enterica, MTCC 3224, 24 h; summary of the method: as §2
Streptococcus pneumoniae [8] = assay: Antibacterial activity against Streptococcus pneumoniae MTCC 655 after 24 hrs by broth dilution assay; format: functional; details: MTCC 655, 24 h; summary of the method: as §2
Enterococcus faecalis [9] = assay: Antibacterial activity against Enterococcus faecalis MTCC 439 after 24 hrs by broth dilution assay; format: functional; details: MTCC 439, 24 h; summary of the method: as §2
Klebsiella pneumoniae = assay: Antibacterial activity against Klebsiella pneumoniae ATCC 700603 after 24 hrs by broth dilution assay; format: functional; details: Klebsiella pneumoniae, 700603, 24 h; summary of the method: as §2
Escherichia coli [10] = assay: Antibacterial activity against Escherichia coli ATCC 25922 after 24 hrs by broth dilution assay; format: functional; details: ATCC 25922, 24 h; summary of the method: as §2
Escherichia coli [11] = assay: Antibacterial activity against Escherichia coli MRA11 at 512 ug/mL after 24 hrs by broth dilution assay relative to control; format: functional
Summary of the method: (§3)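 Multidrug-resistant E. coli isolates in Luria broth, test range 8 to 1024 µg/mL (ciprofloxacin 0.49 to 63.3 µg/mL). Inoculum 10 µL of a 1000-fold diluted 0.1 OD600 culture, incubated overnight at 37 °C. OD read at 600 nm. % inhibition = (a−b)/a×100, with media and compound-colour blanks subtracted.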

Escherichia coli [12] = assay: Antibacterial activity against Escherichia coli MRC17 at 512 ug/mL after 24 hrs by broth dilution assay relative to control; format: functional; summary of the method: as §3
Escherichia coli [13] = assay: Antibacterial activity against Escherichia coli MRC24 at 512 ug/mL after 24 hrs by broth dilution assay relative to control; format: functional; summary of the method: as §3
Escherichia coli [14] = assay: Antibacterial activity against Escherichia coli MRAE32 at 512 ug/mL after 24 hrs by broth dilution assay relative to control; format: functional; summary of the method: as §3
Escherichia coli [15] = assay: Antibacterial activity against Escherichia coli MROB11 at 512 ug/mL after 24 hrs by broth dilution assay relative to control; format: functional; summary of the method: as §3
Escherichia coli [16] = assay: Antibacterial activity against Escherichia coli MRAE26 at 1024 ug/mL after 24 hrs by broth dilution assay relative to control; format: functional; summary of the method: as §3
Escherichia coli [17] = assay: Antibacterial activity against Escherichia coli MRAE33 at 1024 ug/mL after 24 hrs by broth dilution assay relative to control; format: functional; summary of the method: as §3
Escherichia coli [18] = assay: Antibacterial activity against Escherichia coli MRAE44 at 1024 ug/mL after 24 hrs by broth dilution assay; format: functional, organism-based; summary of the method: as §3
Escherichia coli [19] = assay: Antibacterial activity against Escherichia coli MRA11 after overnight incubation; format: functional; summary of the method: as §3
Escherichia coli [20] = assay: Antibacterial activity against Escherichia coli MRC17 after overnight incubation; format: functional; summary of the method: as §3
Escherichia coli [21] = assay: Antibacterial activity against Escherichia coli MRC24 after overnight incubation; format: functional; summary of the method: as §3
Escherichia coli [22] = assay: Antibacterial activity against Escherichia coli MRAE26 after overnight incubation; format: functional; summary of the method: as §3
Escherichia coli [23] = assay: Antibacterial activity against Escherichia coli MRAE32 after overnight incubation; format: functional; summary of the method: as §3
Escherichia coli [24] = assay: Antibacterial activity against Escherichia coli MRAE33 after overnight incubation; format: functional; summary of the method: as §3
Escherichia coli [25] = assay: Antibacterial activity against Escherichia coli MRAE44 after overnight incubation; format: functional; summary of the method: as §3
Escherichia coli [26] = assay: Antibacterial activity against Escherichia coli MROB11 after overnight incubation; format: functional; summary of the method: as §3
Escherichia coli [27] = assay: Synergistic antibacterial activity against Escherichia coli MRA11 after 18 hrs in presence of ciprofloxacin by checkerboard method; format: functional; details: MRA11, 18 h
Summary of the method: (§4)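 Checkerboard combination with ciprofloxacin in Mueller-Hinton broth: compound 1024 to 16 µg/mL crossed with ciprofloxacin 128 to 2 µg/mL. Inoculum 5×10⁵ CFU/mL suspension, 18 h at 37 °C. Fractional inhibitory concentration index derived from the combination.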

Escherichia coli [28] = assay: Synergistic antibacterial activity against Escherichia coli MRC17 after 18 hrs in presence of ciprofloxacin by checkerboard method; format: functional; details: MRC17, 18 h; summary of the method: as §4
Escherichia coli [29] = assay: Synergistic antibacterial activity against Escherichia coli MRAE33 after 18 hrs in presence of ciprofloxacin by checkerboard method; format: functional; details: MRAE33, 18 h; summary of the method: as §4
Escherichia coli [30] = assay: Synergistic antibacterial activity against Escherichia coli MRA11 assessed as ciprofloxacin MIC at 16 to 1024 ug/mL after 18 hrs by checkerboard method; format: functional; details: MRA11, 18 h; summary of the method: as §4
Escherichia coli [31] = assay: Synergistic antibacterial activity against Escherichia coli MRC17 assessed as ciprofloxacin MIC at 16 to 1024 ug/mL after 18 hrs by checkerboard method; format: functional; details: MRC17, 18 h; summary of the method: as §4
Escherichia coli [32] = assay: Synergistic antibacterial activity against Escherichia coli MRAE33 assessed as ciprofloxacin MIC at 16 to 1024 ug/mL after 18 hrs by checkerboard method; format: functional; details: MRAE33, 18 h; summary of the method: as §4
Escherichia coli [33] = assay: Synergistic antibacterial activity against Escherichia coli MRA11 assessed as fractional inhibitory concentration index after 18 hrs in presence of ciprofloxacin by checkerboard method; format: functional; summary of the method: as §4
Escherichia coli [34] = assay: Synergistic antibacterial activity against Escherichia coli MRC17 assessed as fractional inhibitory concentration index after 18 hrs in presence of ciprofloxacin by checkerboard method; format: functional
Summary of the method: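 Checkerboard combination against MDR E. coli. Test agent gradient 1024–16 µg/mL crossed with ciprofloxacin 128–2 µg/mL in Mueller-Hinton broth. Wells were inoculated with a 5 × 10⁵ CFU/mL suspension and incubated 18 h at 37 °C. Interaction was expressed as the fractional inhibitory concentration index (FICI).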

Escherichia coli [35] = assay: Synergistic antibacterial activity against Escherichia coli MRAE33 assessed as fractional inhibitory concentration index after 18 hrs in presence of ciprofloxacin by checkerboard method; format: functional; summary of the method: as §4
CHO [36] = assay: Cytotoxicity against CHO cells at 50 ug/mL after 48 hrs by MTT assay; format: cell-based, Cricetulus griseus; details: chinese hamster
Summary of the method: (§5)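 MTT assay: cells maintained in DMEM with 10% FBS and penicillin/streptomycin at 37 °C, 5% CO2. Seeded at approx. 2×10⁴ cells/well, 24 h before treatment, then exposed to 10 to 400 µg/mL for 48 h at 37 °C. MTT (5 mg/mL stock in PBS) added for 4 h, formazan dissolved in DMSO, A570 read. Triplicate wells; viability given relative to untreated cells.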

[37] = Cytotoxicity against CHO cells assessed as cell viability at 100 ug/mL after 48 hrs by MTT assay relative to control; format: cell-based, Cricetulus griseus; details: chinese hamster, read-out: Activity; summary of the method: as §5
CHO [38] = assay: Cytotoxicity against CHO cells at 300 ug/mL after 48 hrs by MTT assay; format: cell-based, Cricetulus griseus; details: chinese hamster; summary of the method: as §5

COC(=O)[C@@H](C)NC(=O)/C(O)=C/C(=O)c1oc2ccc(Br)cc2c1C
inhibition (Homo sapiens): 89.1%
inhibition (Enterococcus faecalis [1]): 93.9%
inhibition [2]: 99.6%
inhibition (Streptococcus pneumoniae [3]): 97.4%
Ki [4]: 22.1 µM
Ki [5]: 10.4 µM
Ki [6]: 17.6 µM
Ki [7]: 8.78 µM
MIC (Pseudomonas aeruginosa): 125 µg/mL (≈ 305 µM)
MIC (Salmonella typhimurium): 500 µg/mL (≈ 1220 µM)
MIC (Streptococcus pneumoniae [8]): 62.5 µg/mL (≈ 152 µM)
MIC (Enterococcus faecalis [9]): 31.2 µg/mL (≈ 76.2 µM)
MIC (Klebsiella pneumoniae): 500 µg/mL (≈ 1220 µM)
MIC (Escherichia coli [10]): 62.5 µg/mL (≈ 152 µM)
Activity (Escherichia coli [11]): 65%
Activity (Escherichia coli [12]): 60%
Activity (Escherichia coli [13]): 76%
Activity (Escherichia coli [14]): 88%
Activity (Escherichia coli [15]): 87%
Activity (Escherichia coli [16]): 54%
Activity (Escherichia coli [17]): 50%
Activity (Escherichia coli [18]): Active
ICmax (Escherichia coli [19]): 512 µg/mL
MIC (Escherichia coli [19]; Escherichia coli, MRA11): 1020 µg/mL (≈ 2500 µM)
ICmax (Escherichia coli [20]): 512 µg/mL
MIC (Escherichia coli [20]; Escherichia coli, MRC17): 1020 µg/mL (≈ 2500 µM)
ICmax (Escherichia coli [21]): 512 µg/mL
ICmax (Escherichia coli [22]): 1024 µg/mL
ICmax (Escherichia coli [23]): 512 µg/mL
ICmax (Escherichia coli [24]): 512 µg/mL
MIC (Escherichia coli [24]; Escherichia coli, MRAE33): 1020 µg/mL (≈ 2500 µM)
ICmax (Escherichia coli [25]): 1024 µg/mL
ICmax (Escherichia coli [26]): 512 µg/mL
MIC (Escherichia coli [27]): 1020 µg/mL
MIC (Escherichia coli [28]): 1020 µg/mL
MIC (Escherichia coli [29]): 16 µg/mL
MIC (Escherichia coli [30]): 128 µg/mL
MIC (Escherichia coli [31]): 64 µg/mL
MIC (Escherichia coli [32]): 2 µg/mL
fractional inhibitory concentration index (FICI) (Escherichia coli [33]): 2
fractional inhibitory concentration index (FICI) (Escherichia coli [34]): 1.5
fractional inhibitory concentration index (FICI) (Escherichia coli [35]): 1.0156
Activity (CHO [36]): Non-Toxic
viability at 48 h, 100 ug/mL [37]: 50%
Activity (CHO [38]): Toxic
